Screening results (PubChem)
Hits are enriched below; roughly 2.5% of the tested compounds scored in any of these assays.
KLK7 zymogen act = proKLK7 (human) activation, primary screen; P49862; purified proKLK7, EDANS-DABCYL substrate fluorescence; 100% is mature enzyme control, 0% vehicle; activation, % at 7 µM; actives 0.9% (n = 370,000);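 active means activation above the mean of all tested compounds plus 3 SD, computed per campaign excluding outliers beyond control limits, cut at about 13% in these data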
NR2E3 ag-1 = activates human photoreceptor nuclear receptor NR2E3. Q9Y5X4. GST-NR2E3/biotin-RetCOR TR-FRET, 1536-well. inhibition of corepressor binding, % at 4.78 µM. actives 0.12% (n = 320,000);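 active means percent inhibition above the cutoff of mean plus 3 SD of all tested compounds, set per screening campaign, cut at about 20% in these data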;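 further: 0% = DMSO wells and 100% = biotin wells as full block of FRET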
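Test system: GST-NR2E3 and biotin-RetCOR proteins | Quantity: 1.35 nM GST-tagged NR2E3 final | Medium: Tris pH 7.5 | Also added: 7 nM biotin-RetCOR | Dosing: Compound at 4.8 µM, single dose | Timing: 5 h at 4 °C | Detection: Time-resolved FRET | Read-out basis: Percent inhibition | Benchmarks: Biotin wells as high control, 0.6% DMSO wells as low control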
ADAM10 inh = ADAM10 inhibition, QFRET primary screen. inhibition, % at 7 µM. recombinant ADAM10, EDANS/DABCYL FRET peptide cleavage, 3 h. AID 720582. actives 0.62% (n = 370,000). O14672;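 active means inhibition above a per-campaign cutoff equal to the mean of compounds falling between control-based bounds plus 3 SD, cut at about 20% in these data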;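 further: 0% = DMSO wells while the 100% control is not disclosed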
JMJD2C inh = inhibitors of human GASC-1 (JMJD2C) demethylase | Q9H3R0 | GST-JMJD2C(1-420) H3K9me3 demethylation, DELFIA europium | inhibition, % at 2.35 µM | actives 0.069% (n = 330,000);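 active means more than half of a compound's replicate wells show inhibition beyond 50%, single wells judged on their own value; inconclusive means some, but no more than half, of replicates pass 50% inhibition; inactive means no replicate passes 50% inhibition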;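 further: signal counts dimethyl H3K9 product captured on neutravidin plate; 0% = median of DMSO wells and 100% = 0.3 times that DMSO median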
ADAM17 inh = inhibits human ADAM17; recombinant ADAM17, EDANS/DABCYL FRET peptide cleavage; inhibition, % at 6.95 µM; actives 0.83% (n = 370,000); P78536;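 active means inhibition above the mean of compounds lying between control limits plus 3 SD, set per campaign, cut at about 8.5% in these data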;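 further: 0% = DMSO-only wells as the low control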
Target sequence (P78536 215-824 limits assumed): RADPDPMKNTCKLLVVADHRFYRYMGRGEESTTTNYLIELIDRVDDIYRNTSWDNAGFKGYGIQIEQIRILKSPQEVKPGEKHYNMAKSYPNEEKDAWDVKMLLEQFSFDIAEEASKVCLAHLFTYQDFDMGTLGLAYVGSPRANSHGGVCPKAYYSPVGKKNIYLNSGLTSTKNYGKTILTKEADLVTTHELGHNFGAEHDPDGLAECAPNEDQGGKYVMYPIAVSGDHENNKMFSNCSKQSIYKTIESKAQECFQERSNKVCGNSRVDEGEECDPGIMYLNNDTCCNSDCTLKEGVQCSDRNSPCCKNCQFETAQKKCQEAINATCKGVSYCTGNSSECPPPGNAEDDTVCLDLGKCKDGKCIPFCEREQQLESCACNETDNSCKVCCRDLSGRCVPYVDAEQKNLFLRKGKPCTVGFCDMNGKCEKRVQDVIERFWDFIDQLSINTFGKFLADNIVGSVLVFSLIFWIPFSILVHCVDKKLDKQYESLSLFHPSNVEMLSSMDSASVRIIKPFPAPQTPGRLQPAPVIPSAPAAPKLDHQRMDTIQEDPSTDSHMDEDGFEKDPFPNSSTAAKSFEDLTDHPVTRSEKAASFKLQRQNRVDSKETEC
NR2E3 ag-2 = activates human NR2E3 receptor; actives 0.35% (n = 360,000); inhibition of corepressor binding, % at 3.98 µM; CHO-S Gal4-NCOR/VP16-NR2E3 two-hybrid, luciferase; Q9Y5X4;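 active means inhibition above the mean of all tested compounds plus 3 SD, cut at about 70% in these data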;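 further: 0% = DMSO with NR2E3 transfected cells and 100% = cells lacking NR2E3 construct; higher means lower luciferase signal from less NR2E3 corepressor binding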
ADAM10 counter = inhibits human ADAM10 in ADAM17 exosite counter-screen; recombinant ADAM10, EDANS/DABCYL FRET peptide cleavage, 3 h; actives 47% (n = 2,900); inhibition, % at 6.95 µM; AID 743256; shares compounds with ADAM17 inh;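 active means mean inhibition over the triplicate runs exceeds the activity threshold set in the earlier primary screen, cut at about 20% in these data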;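 further: 0% = DMSO wells and 100% = marimastat wells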
ADAM17 confirm = confirmation of inhibitors of human ADAM17; shares compounds with ADAM17 inh; recombinant ADAM17, EDANS/DABCYL QFRET peptide cleavage; inhibition, % at 6.95 µM; actives 65% (n = 2,900); AID 743257;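 active means mean inhibition across replicates above the hit cutoff set in the primary screen, cut at about 8.5% in these data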;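 further: 0% = DMSO wells and 100% = marimastat wells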
* = called active by the depositor; u = inconclusive; x = not tested or not shown.

SMILES	KLK7 zymogen act	NR2E3 ag-1	ADAM10 inh	JMJD2C inh	ADAM17 inh	NR2E3 ag-2	ADAM10 counter	ADAM17 confirm
CC(C)n1nnnc1C1c2ccccc2C(=O)N1Cc1cccnc1 (stereo not drawn)	0	x	2	x	-2	-14	x	x
Cc1ccc(OC(=O)c2ccc(S(=O)(=O)N(C)C)cc2)c(-n2nc3ccccc3n2)c1	0	1	8	-17	9.1*	-80	32*	17*
NC(=O)NC(=O)COC(=O)c1ccc(Cl)c(S(=O)(=O)N(Cc2ccccc2)c2ccc(Cl)cc2)c1	0	2	14	-3	3	-28	x	x
O=C(COn1nnc2ccc(S(=O)(=O)N3CCOCC3)cc21)NCCc1ccccc1	0	3	8	80	13*	-17	-2	1
O=C1c2cccc(OCC(=O)N3CCCc4ccccc43)c2CCN1Cc1ccc(Br)cc1	0	1	17	3	9.7*	23	10	12*
O=C(COC(=O)c1ccc(O)cc1O)Nc1cc(-c2ccccc2)nn1-c1ccccc1	0	4	20	9	8.8*	15	24*	16*
Nc1c2c(nn1-c1ccccc1)CCC2	0	-1	1	18	-2	-22	x	x
Cc1cnc(CNC(=O)c2csc([C@@H]3O[C@H](CO)[C@H](O)[C@H](O)[C@H]3O)n2)cn1	0	x	-8	x	-1	-10	x	x
C[C@@H]1CCCCO[C@H](CN(C)S(=O)(=O)c2cccs2)[C@H](C)CN([C@@H](C)CO)C(=O)c2cc(NC(=O)NC3CCCCC3)ccc2O1	0	x	15	x	11*	-43	28*	16*
Cc1ccc(CN2C(=O)[C@H]3Cc4c([nH]c5ccccc45)C(C)(C)N3C2=O)cc1	2	1	18	-8	12*	-6	18	12*
O=C1OC(N2C(=O)CC[C@H]2C(=O)Nc2ccc3c(c2)OCO3)c2ccccc21 (stereo partly drawn)	0	-1	-5	-42	-2	0	x	x
CC(C)N(C(C)C)S(=O)(=O)c1ccc(NC(=O)c2cnccn2)cc1	-1	-1	2	1	-3	3	x	x
Cc1cc(CSc2ccc(Cl)cc2)ccc1N	0	x	3	x	9.7*	-46	21*	8
Cc1[nH]n(-c2ncc(-c3ccccc3)s2)c(=O)c1C(c1ccc(Br)cc1)C(C#N)C#N (stereo not drawn)	-1	-2	15	1	8.7*	17	14	12*
Cc1cccc(N(CC(=O)Nc2ccccc2-c2ccccc2)S(=O)(=O)c2ccccc2)c1C	0	0	16	-1	9.3*	5	28*	16*
NC(CSC1(c2cccc3ccccc23)c2ccccc2-c2ccccc21)C(=O)O (stereo not drawn)	-1	x	-7	x	10*	-12	13	10*
COc1ccc(/C=C/C(=O)Nc2ccc(OC)nc2)cc1	0	4	2	-5	1	19	x	x
CN1/C(=C/C=C/c2n(C)c3cc([N+](=O)[O-])c([N+](=O)[O-])cc3[n+]2C)C(C)(C)c2ccccc21	-1	x	-5	x	9.9*	8	1	7
COc1ccc(N/N=C(\C#N)C(=N)N2CCOCC2)cc1	0	-1	7	-4	8.8*	-25	13	6
COc1ccc(C(=O)NC(C)c2nnc(SCC(=O)NC3CCCC3)n2C)cc1 (stereo not drawn)	0	4	0	x	1	-19	x	x
COc1ccc(Cl)cc1NC(=O)c1nnn(CC(=O)Nc2ccc(C)c(C)c2)c1N	0	1	8	21	11*	2	-6	2
CCOc1ccccc1C1c2[nH]c3ccccc3c2C[C@H]2C(=O)N(C3CCN(Cc4ccccc4)CC3)CC(=O)N12 (stereo partly drawn)	1	x	19	-8	9.7*	-36	27*	14*
CCOc1ccc(NC(=O)CSc2nc3ccccc3nc2N2CC(C)OC(C)C2)cc1 (stereo not drawn)	0	5	0	-8	1	-26	x	x
CC(C)(C)OC(=O)NCCCCCNC(=O)c1[nH]cnc1C(=O)N[C@@H](CCCCNC(=O)OC(C)(C)C)C(=O)OC(C)(C)C	x	-1	x	2	x	21	x	x
CCCCCCN1C[C@H](n2cc(C3CC3)nn2)[C@@H](O)C[C@@H]1c1ccc(C)cc1	0	x	13	x	15*	-39	17	8
SMILES	KLK7 zymogen act	NR2E3 ag-1	ADAM10 inh	JMJD2C inh	ADAM17 inh	NR2E3 ag-2	ADAM10 counter	ADAM17 confirm
COc1cc(C(=O)NCC(C)(C)CNC(=O)c2cc(OC)c(OC)c(OC)c2)cc(OC)c1OC	0	1	6	4	-1	-3	x	x
COc1ccccc1CCn1cnc(-c2ccccc2)c1CC(C)C	0	x	11	x	8.7*	x	18	9.1*
COc1cc(C(=O)Nc2c(C)cc(C)cc2C)c(Br)c(OC)c1OC	-1	2	2	-7	0	-25	x	x
CC(=O)Nc1ccc(S(=O)(=O)NCCSCc2cccc(Cl)c2)cc1	0	-4	15	-8	8.9*	-10	6	5
COC(=O)[C@@]1(Cc2ccc(F)cc2)[C@H]2c3cc(C(=O)N(C)C)n(Cc4ccccc4)c3C[C@H]2CN1C(=O)c1ccccc1	0	1	5	-2	9.4*	x	-7	0
O=c1cc(-c2ccccc2)c2ccc(O)c(CN3CCCCC3)c2o1	11	0	-228	14	-60	3	x	x
CCN(CC)C(=O)CC[C@@H]1CC[C@]2(CCCN(Cc3ccc(Cl)cc3)C2)O1	0	x	-3	x	-1	x	x	x
COc1cccc(C#Cc2ccc3c(c2)O[C@H](CN(C)S(=O)(=O)c2ccccc2F)[C@H](C)CN([C@H](C)CO)S3(=O)=O)c1	-1	x	-6	x	11*	13	-24	-5
CCCNc1cc(C)c(C#N)c2nc3ccccc3n12	7	1	-355	-7	-107	-17	x	x
C[C@H]1COc2cccc(N3CCSCC3)c2S(=O)(=O)N1C	-1	x	-5	x	-5	x	x	x
CC1CCCN(S(=O)(=O)c2ccc(NC(=O)Cn3nnc(-c4ccccc4F)n3)cc2)C1 (stereo not drawn)	0	-1	17	-2	10*	3	16	11*
Cc1cc(C)c(OCC(=O)NCC2COc3ccccc3O2)c(C)c1 (stereo not drawn)	-1	1	11	24	15*	-7	9	5
O=C1OCCN1C(=O)[C@H]1[C@H](c2ccc(Cl)cc2)C(c2ccccc2)=NN1c1ccccc1	-212	x	-262	x	-69	-12	x	x
Cc1ccc([C@H]2C[C@@H](n3cc(-c4ccc(F)cc4)nn3)[C@H](O)CN2C(=O)C2CCCCC2)cc1	1	x	5	x	1	-24	x	x
